This data set is described as follows: Toxicity liver stage against HepG2, at 10uM. Type of data set: cell-based. On the set-up: test concentration 10 uM, cell line HepG2-A16-CD81EGFP. To be noted: human, HepG2-A16-CD81EGFP cells; read-out: INHIBITION
The essentials:
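Uninfected HepG2-A16-CD81EGFP cells, 3 × 10^3 per well, 1536-well, plated on prespotted compound at 10 μM final, parasite-free screening media added to match infected plates; puromycin 10 μM positive, DMSO 0.5% negative; run in parallel with 48 h PbLuc assay at 37 °C, 5% CO2; viability by CellTiter-Glo luminescence, normalized to controls.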
`N#Cc1c2n(c3c(N)ncnc13)CCCCC2`: the cytotoxicity at 10 µM worked out at 15.1%. Then `CCNC(=O)N[C@H]1C[C@@H](Cc2cc(CN3CCCCC3)on2)C1(C)C`, with -5.46%; and `O=c1c(NCCCO)c(N2CCN(c3ccccc3)CC2)c1=O`, with -3.66%; and `COc1ccc2nnc(CCCC(=O)NCc3ccccc3)n2n1`, with -4.1%. As for `Cc1ccc(S(=O)(=O)NCCc2ccoc2)s1`, the figure is 2.69%; as for `O=C(CCC(=O)N1CCC(Oc2ncccc2Br)CC1)c1ccccc1`, 30.4%. Then `COc1cccc(OCC(=O)N2CCCSCC2CN2CCOCC2)c1` (configuration not stated), with 4.01%; and `O=C(c1ccoc1)N1CC[C@H]2[C@H]1CCN2S(=O)(=O)C1CC1`, with -139%; and `CCOc1ccc(C2SCC(=O)Nc3c2c(=O)[nH]n3C(C)C)cc1` (configuration not stated), with 8.68%. Take `CCN(CC)CCNc1nc(C(C)C)nc2c(C)nn(CC)c12`: the cytotoxicity at 10 µM amounted to 8.99%. As for `CCN(CC)c1nc(C)cc(C(=O)Nc2ccc(Br)cc2)n1`, the figure is 6.46%; as for `Cc1ccn(-c2ccnc(N3CCN(c4ncccn4)CC3)n2)n1`, 13.4%. Then `Cc1ccc(OCCCNC(=O)C2(C)CC(=O)N3C=CC=CC3=N2)cc1` (configuration not stated), with 0.343%; and `Cc1cc(N(C)C)nc(C2COCCN2Cc2cc(C)on2)n1` (configuration not stated), with -3.55%.

For `O=C(c1cnco1)N1CCC(Cc2cccc3ncccc23)CC1`, the cytotoxicity at 10 µM was found to be 6.79%.

As to `O=C(CCn1cccn1)N1CCC(c2nnc(-c3ccccn3)o2)CC1`, the cytotoxicity at 10 µM amounted to 0.125%. In the case of `CCCN(C(=O)c1cnc(C)cn1)c1nc2c(s1)CCc1c-2cnn1C`, the cytotoxicity at 10 µM is -28%. As for `COc1cc(CN2CC[C@@]3(CCCO3)[C@@H](O)C2)ccc1F`, the figure is -3.14%.

As to `Cc1c[nH]nc1C1CCN(S(=O)(=O)N(C)C)CC1`, the cytotoxicity at 10 µM turned out to be 0.462%. As for `CN(CC(=O)NCC(F)(F)F)Cc1cccc2c1OCCO2`, the figure is -18.7%; as for `CC(OCC1CC1)C(=O)Nc1nccn1Cc1ccccc1` (configuration not stated), -6.79%.

As for `Cc1cc(C(=O)NC(C)Cc2ccc(N(C)C)cc2)n(C)n1` (configuration not stated), the cytotoxicity at 10 µM was found to be 1.19%.

For the compound `O=C(Cc1ccc(F)cc1F)NCC(=O)Nc1ccccn1`, the cytotoxicity at 10 µM was 3.24%.

Take `CCCS(=O)(=O)N1CCCC(c2nc(-c3ccccc3)c[nH]2)C1` (configuration not stated): the cytotoxicity at 10 µM turned out to be 16.2%.

For the compound `CC(O)CN(C)C(=O)CCNC(=O)OC(C)(C)C` (configuration not stated), the cytotoxicity at 10 µM is -5.32%. As for `COc1ccc(N2CCC(NC(=O)c3sccc3C)CC2)cc1`, the figure is -2.28%.

As to `CN(CCc1ccccn1)C(=O)Nc1cccnc1N1CCCC1`, the cytotoxicity at 10 µM is -27.2%. Then `CC1CCC(NS(=O)(=O)CC(=O)NC(C2CC2)C2CC2)CC1` (configuration not stated), with -2.8%; and `CNc1snc(C)c1C(=O)NC(C)CC(=O)c1cccs1` (configuration not stated), with -0.227%. Then `COC(=O)C(O)C1CCN(CCc2ccncc2)CC1` (configuration not stated), with 11.8%; and `C1CCC(CSc2nnnn2C2CC2)OC1` (configuration not stated), with 5.29%. As for `Cc1cc(CNc2cccc(C(=O)N(C)c3ccccc3)c2)no1`, the figure is 2.95%. In the case of `COc1ccc(CCNC(=O)C(C)Nc2cc(C)ccc2C)cc1` (configuration not stated), the cytotoxicity at 10 µM was -5.71%. Then `COc1cc2nc(NCc3scnc3C)nc(N)c2cc1OC`, with 6.34%; and `CCN(CC1CN(Cc2c(C)noc2C)CCO1)c1cccnn1` (configuration not stated), with -7.99%. As for `O=C(NCc1nnc2n1CCCCC2)N(Cc1ccccn1)C1CC1`, the figure is 2.46%.

On to `CC(O)(CNC(=O)NCc1cccc(-n2cncn2)c1)c1ccco1` (configuration not stated), for which the cytotoxicity at 10 µM turned out to be 15%. As for `O=C(NCc1nccn1CCc1ccccc1)NCC1CCC1`, the figure is 4.7%; as for `Cc1cnc(CN2CC=C(c3c[nH]c4ncccc34)CC2)o1`, 25%; as for `CC(CC(=O)NCCNS(C)(=O)=O)C1CCCCC1` (configuration not stated), 6.43%. Then `O=S(=O)(CCc1ccccc1)Cc1nc(C2CC2)no1`, with 1.03%. Take `Cc1ccc(CNC(=O)c2c[nH]nc2NC(=O)C2COCCO2)cc1` (configuration not stated): the cytotoxicity at 10 µM was -9.95%. Consider `CC(C)(NC(=O)Cc1ccccc1F)C(C)(C)C(=O)O`, for which the cytotoxicity at 10 µM was -9.1%.

Regarding `CCN(C(=O)COC)C(c1ccc(Cl)cc1)c1ccccn1` (configuration not stated), the cytotoxicity at 10 µM was -9.7%. Then `Cc1cccc(C2(NCCCS(C)(=O)=O)CCCC2)c1`, with 1.3%; and `OC(CNC1CCSCC1)c1cccc(OCc2ccccc2)c1` (configuration not stated), with 8.22%. Then `c1cnn(CC2CN(c3ncnc4sccc34)CCO2)c1` (configuration not stated), with 25.1%; and `CN(C)C(=O)CN1CCO[C@H]2CN(Cc3cccc(F)c3)C[C@H]21`, with -97.2%; and `Cc1noc([C@@]23CCO[C@@H]2CCN(S(=O)(=O)c2cccnc2)C3)n1`, with -103%. As for `c1ccn(Cc2nnc3n2CCCN(c2cnccn2)C3)c1`, the figure is -2.2%; as for `CCN1CCC2(CC1)CC(NC(=O)c1c[nH]cn1)c1ccccc1O2` (configuration not stated), -103%; as for `Cc1cccc(-c2nnn3c2COC(CNS(=O)(=O)C2CC2)C3)c1` (configuration not stated), -110%. For the compound `CN1CCN(c2ncnc3c2c(C(=O)NC2CC2)c2ccccn23)CC1`, the cytotoxicity at 10 µM is 3.34%. As for `COCCN1C[C@H]2[C@@H](C1)N(C(=O)c1cccs1)CC[C@H]2OC`, the figure is -2.03%; as for `CC(C)c1nnsc1CNC(=O)C1CCN(C(=O)C2CCC2)CC1`, -2.75%; as for `Cn1ccnc1CN(CCO)C(=O)c1cc2ccccc2o1`, 3.42%. Take `CNc1nc(C(=O)N2CCCC(COc3ccc(F)cc3)C2)cs1` (configuration not stated): the cytotoxicity at 10 µM is 8.35%. As for `CCN1CCCC1CN(Cc1cc[nH]n1)CC1CCN(CCOC)CC1` (configuration not stated), the figure is -5.14%; as for `CCCc1nnc2sc(C3CCN(C4CCN(C)CC4)CC3)nn12`, -10.6%; as for `COc1cc(C#N)ccc1OC12CCCN(CC1)C2` (configuration not stated), -19.1%.

Turning to `Fc1ccc(C(CNc2ccncn2)N2CCCC2)cc1` (configuration not stated), the cytotoxicity at 10 µM worked out at 15.9%. Then `CO[C@H]1C[C@@H](O)C12CCN(CCOc1ccc(Cl)cc1)CC2`, with -9.66%; and `N[C@@H]1c2ccccc2C2(CCN(c3cnc4ccccc4n3)CC2)[C@H]1O`, with -2.45%. Then `c1ccc(CN2CCCC(CNc3ncnc4c3CCNCC4)C2)cc1` (configuration not stated), with -9.89%. As for `Cn1c(N2CCOCC2)nc2cc(C(=O)N3CCC(O)(CO)C3)ccc21` (configuration not stated), the figure is -4.62%; as for `Cc1nc(CN2CC[C@@H]3[C@@H](CCC(=O)N3CCc3c[nH]cn3)C2)co1`, 2.62%; as for `CCn1cnnc1CN(C)Cc1c[nH]nc1-c1ccc(F)cc1`, -2.59%. As for `N#CC1CCCN(C(=O)Cn2ncc(N3CCCC3)cc2=O)C1` (configuration not stated), the cytotoxicity at 10 µM is -6.36%. For the compound `CC1=CC(C)(C)N(CN2C(=O)c3ccccc3C2=O)c2ccccc21`, the cytotoxicity at 10 µM was determined as 5.82%. Then `CCOc1cccc(CN(Cc2cnn(C)c2)CC(C)C)c1O`, with -7%; and `CN(CCCc1nccn1C)C(=O)C1COc2ccccc2C1` (configuration not stated), with -9.1%.

On to `c1cncc(CN(CCCn2ccnc2)CC2CCOC2)c1` (configuration not stated), for which the cytotoxicity at 10 µM was 1.79%. As for `Cc1nn(C)c(C)c1C(C(=O)O)N1CC=C(c2ccccc2)CC1` (configuration not stated), the figure is -2.11%. Then `c1cc2ccc(N3CCN(Cc4ccc5c(c4)OCO5)CC3)nc2[nH]1`, with -6.07%. Then `CN1N=C(C(=O)N2CCCC(CCc3ccccc3F)C2)CCC1=O` (configuration not stated), with -6.67%; and `CN(C(=O)c1cccc(NCC(=O)O)c1)C(C1CC1)C1CC1`, with 5.01%; and `c1coc(CN2CCn3c(nc4ccccc43)C2)c1`, with 21.8%. For the compound `Cn1ncc2c(NCCCOc3cccnc3)nc(C3CCCC3)nc21`, the cytotoxicity at 10 µM was determined as 2.94%. Then `Cc1ncncc1C(=O)Nc1cnn(CC(=O)NC2CCCC2)c1`, with 4.88%; and `Cc1cncc(C(=O)NCCSCc2cccs2)c1`, with -6.48%; and `C=C(C)COCCNC(=O)C1CCCN1C(C)=O` (configuration not stated), with -10.7%. As for `Cc1nc(CN(C)C2CCN(Cc3sc(C)nc3C)C2)no1` (configuration not stated), the figure is -8.99%; as for `CNS(=O)(=O)c1ccc(C(=O)N2CCCC2Cc2ccccc2)o1` (configuration not stated), -8.53%; as for `CCOCCN1CCN(Cc2cccc(C(=O)N(C)C)c2)CC1`, -13.5%.

For `CC(C)(NCC(=O)NCCC#N)c1ccc2c(c1)OCCO2`, the cytotoxicity at 10 µM is -4.03%. In the case of `CC(NC(=O)N(C)Cc1ccsc1)c1ccc2c(c1)OCO2` (configuration not stated), the cytotoxicity at 10 µM is -10.6%.

In the case of `CN(C)c1ccc(CCNC(=O)NCc2ccc(N(C)C)nc2)cc1`, the cytotoxicity at 10 µM was -11.2%. Then `CCOc1ncccc1NC(=O)NC1CCN(S(C)(=O)=O)CC1`, with -7.96%; and `Cn1c(CN2CCOC(c3nc(C(C)(C)C)n[nH]3)C2)nnc1C1CC1` (configuration not stated), with 5.37%.

As for `Cc1ncc(CN2CCCC2)c2cc(C(=O)c3ccc(Br)cc3)oc12`, the cytotoxicity at 10 µM worked out at 1.46%. As for `Cc1cc(CN2C[C@H](OCC3CCOCC3)[C@H]3COC[C@H]32)oc1C`, the figure is 6.88%; as for `c1cnc(N2CCOCC3(C2)CN(c2nccs2)CCO3)nc1` (configuration not stated), -104%; as for `Cn1cc(CNC2CC3(CCN(S(C)(=O)=O)CC3)c3ccccc32)cn1` (configuration not stated), -110%. Then `CCc1ccc(CN2CC[C@@H]3NC(=O)CC[C@@H]32)o1`, with 3.06%; and `c1ccc(N2CCCC3(CCN(Cc4cccs4)C3)C2)nc1` (configuration not stated), with 12.7%; and `CCCn1cc2nc(N3CCCC3)[nH]cc-2c1=O`, with 2.13%. Then `CC(C)c1nnc(N2C[C@H]3CC[C@@H](C2)N(CC2CCC2)C3)s1`, with -7.38%.

For the origin of these results see ChEMBL document CHEMBL4513216, “Probing the Open Global Health Chemical Diversity Library for Multistage-Active Starting Points for Next-Generation Antimalarials” (ACS Infect Dis, 2020).
